Reference: ChEMBL document CHEMBL4038340, “Development of Novel Peptide-Based Michael Acceptors Targeting Rhodesain and Falcipain-2 for the Treatment of Neglected Tropical Diseases (NTDs)” (J Med Chem, 2017)
Values belong to the compound of their own block, whether it stands above or below them. The source made the active and inactive calls. No cut-off for these calls is given here.

Tests used:
[1] = molecular target: Rhodesain (Trypanosoma brucei rhodesiense) (UniProt Q95PM0); assay: Inhibition of recombinant Trypanosoma brucei rhodesiense rhodesain expressed in Pichia pastoris assessed as second order rate constant using Cbz-Phe-Arg-AMC as substrate after 30 mins by fluorescence assay
Sequence of Rhodesain (Trypanosoma brucei rhodesiense) (Q95PM0 1-450): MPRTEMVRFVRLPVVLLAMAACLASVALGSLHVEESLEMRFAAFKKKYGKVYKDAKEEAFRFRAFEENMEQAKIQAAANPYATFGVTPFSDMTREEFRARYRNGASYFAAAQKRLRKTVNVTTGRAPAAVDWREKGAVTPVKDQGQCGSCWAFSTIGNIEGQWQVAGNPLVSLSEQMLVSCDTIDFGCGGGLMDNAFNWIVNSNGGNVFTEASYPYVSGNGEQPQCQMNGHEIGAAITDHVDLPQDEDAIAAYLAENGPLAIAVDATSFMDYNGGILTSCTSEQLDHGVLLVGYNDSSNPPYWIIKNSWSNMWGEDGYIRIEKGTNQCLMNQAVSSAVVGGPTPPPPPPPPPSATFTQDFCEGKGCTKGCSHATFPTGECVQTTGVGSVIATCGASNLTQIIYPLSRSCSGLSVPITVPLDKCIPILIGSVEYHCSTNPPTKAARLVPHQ
Summary of the method: (§1)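 Recombinant rhodesain with fluorogenic substrate Cbz-Phe-Arg-AMC. Preliminary screen at a fixed inhibitor concentration of 50 µM. Equal volume of DMSO served as negative control and E-64 as irreversible positive control. Active compounds went on to continuous assays at seven concentrations, from minimally to fully inhibitory, giving kinac (min-1), Ki (nM) and k2nd = kinac/Ki (M-1 min-1).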

Procathepsin L [2] = molecular target: T1, Procathepsin L (Homo sapiens, UniProt P07711); assay: Inhibition of human cathepsin L using Cbz-Phe-Arg-AMC as substrate after 10 mins by fluorescence assay
Target sequence in this assay (P07711 whole entry): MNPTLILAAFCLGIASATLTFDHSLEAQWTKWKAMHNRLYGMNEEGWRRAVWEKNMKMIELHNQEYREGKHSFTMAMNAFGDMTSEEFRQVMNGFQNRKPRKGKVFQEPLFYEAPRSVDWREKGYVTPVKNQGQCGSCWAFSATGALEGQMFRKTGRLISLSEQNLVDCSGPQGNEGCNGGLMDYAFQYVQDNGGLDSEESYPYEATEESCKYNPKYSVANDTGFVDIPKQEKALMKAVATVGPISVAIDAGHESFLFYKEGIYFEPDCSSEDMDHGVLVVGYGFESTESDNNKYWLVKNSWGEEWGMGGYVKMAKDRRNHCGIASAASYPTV

Procathepsin L [3] = molecular target: T1, Procathepsin L; assay: Inhibition of human cathepsin L assessed as first order rate constant using Cbz-Phe-Arg-AMC as substrate after 10 mins by fluorescence assay
Target sequence in this assay (P07711 114-333 limits assumed): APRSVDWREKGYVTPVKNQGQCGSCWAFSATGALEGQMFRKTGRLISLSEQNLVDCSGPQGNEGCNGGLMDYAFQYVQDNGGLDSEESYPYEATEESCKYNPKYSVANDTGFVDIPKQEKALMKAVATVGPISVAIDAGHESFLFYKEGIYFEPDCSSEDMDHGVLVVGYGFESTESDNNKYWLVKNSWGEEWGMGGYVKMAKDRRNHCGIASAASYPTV

[4] = test system: Trypanosoma brucei brucei; assay: Antiparasitic activity against bloodstream form of Trypanosoma brucei brucei 449 after 24 hrs by ATPlite assay; assay type: functional; settings: Trypanosoma brucei, 449, 24 h
[5] = molecular target: Rhodesain (Trypanosoma brucei rhodesiense) (UniProt Q95PM0); assay: Inhibition of recombinant Trypanosoma brucei rhodesiense rhodesain expressed in Pichia pastoris assessed as first order rate constant using Cbz-Phe-Arg-AMC as substrate after 30 mins by fluorescence assay; summary of the method: as §1
[6] = test system: Trypanosoma brucei brucei; assay: Antiparasitic activity against bloodstream form of Trypanosoma brucei brucei 449 after 48 hrs by ATPlite assay; assay type: functional; settings: Trypanosoma brucei, 449, 48 h
Plasmodium falciparum = assay: Antiparasitic activity against Plasmodium falciparum W2 after 48 hrs by YOYO-1 probe-based flow cytometry; assay type: functional; settings: W2, 48 h
Rhodesain = Rhodesain (Trypanosoma brucei rhodesiense, UniProt Q95PM0); assay: Inhibition of recombinant Trypanosoma brucei rhodesiense rhodesain expressed in Pichia pastoris using Cbz-Phe-Arg-AMC as substrate after 30 min by fluorescence assay
Sequence of Rhodesain (Q95PM0 whole entry): as the sequence (Q95PM0 1-450) above
Summary of the method: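 Recombinant rhodesain with fluorogenic Cbz-Phe-Arg-AMC substrate. Compounds were first screened at a fixed 50 µM, with DMSO as negative control and an irreversible clan CA cysteine-protease inhibitor as positive control. Continuous assays at seven inhibitor concentrations, from minimally to fully inhibitory, gave kinac (min-1) and Ki, with k2nd = kinac/Ki (M-1 min-1).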

Falcipain 2 = molecular target: T2, Falcipain 2 (Plasmodium falciparum, UniProt Q9N6S8); assay: Inhibition of recombinant Plasmodium falciparum falcipain-2 expressed in Escherichia coli M15(pREP4) using Cbz-Phe-Arg-AMC as substrate by fluorescence assay
T2 sequence (Q9N6S8 whole entry): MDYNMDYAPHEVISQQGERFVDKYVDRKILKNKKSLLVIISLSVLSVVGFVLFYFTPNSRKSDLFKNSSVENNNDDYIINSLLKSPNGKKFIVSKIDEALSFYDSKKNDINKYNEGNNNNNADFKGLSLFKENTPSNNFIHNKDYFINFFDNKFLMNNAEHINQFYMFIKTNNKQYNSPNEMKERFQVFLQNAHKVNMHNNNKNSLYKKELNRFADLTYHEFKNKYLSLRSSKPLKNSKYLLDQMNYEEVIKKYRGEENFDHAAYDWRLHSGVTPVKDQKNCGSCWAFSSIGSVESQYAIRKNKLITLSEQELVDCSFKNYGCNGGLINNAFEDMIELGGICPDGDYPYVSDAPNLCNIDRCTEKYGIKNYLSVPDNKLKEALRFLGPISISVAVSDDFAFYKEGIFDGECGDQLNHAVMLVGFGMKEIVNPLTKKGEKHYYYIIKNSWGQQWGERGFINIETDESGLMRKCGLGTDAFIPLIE

Procathepsin L [7] = molecular target: T1, Procathepsin L; assay: Inhibition of human cathepsin L assessed as second order rate constant using Cbz-Phe-Arg-AMC as substrate after 10 mins by fluorescence assay
Target sequence in this assay (P07711 114-333 limits assumed): as the sequence (P07711 114-333 limits assumed) above

[8] = Selectivity index, ratio of CC50 for human HeLa cells to EC50 for Trypanosoma brucei brucei 449 for 48 hrs; assay type: toxicity, cell-based; settings: read-out: Ratio CC50/EC50
[9] = Cytotoxicity against human HeLa cells assessed as decrease in cell viability after 48 hrs by MTT assay; assay type: cell-based
[10] = molecular target: Rhodesain (Trypanosoma brucei rhodesiense) (UniProt Q95PM0); assay: Inhibition of recombinant Trypanosoma brucei rhodesiense rhodesain expressed in Pichia pastoris using Cbz-Phe-Arg-AMC as substrate at 50 uM after 30 mins by fluorescence assay; summary of the method: as §1

Structure (SMILES): O=C(N[C@@H](Cc1ccccc1)C(=O)N[C@H](/C=C/S(=O)(=O)c1ccccc1)CCc1ccccc1)OCc1ccccc1
K [1]: 663 ×10³ /M/min
Ki (Procathepsin L [2]): 290 nM
Kinact (Procathepsin L [3]): 0.0014 min⁻¹
EC50 [4]: 23700 nM
Kinact [5]: 0.0033 min⁻¹
EC50 [6]: 18500 nM
EC50 (Plasmodium falciparum): > 10000 nM
Ki (Rhodesain): 5 nM
IC50 (Falcipain 2): 7330 nM
K (Procathepsin L [7]): 4.4 ×10³ /M/min

Structure (SMILES): CC(C)C[C@H](NC(=O)OCc1ccccc1)C(=O)N[C@H](/C=C/S(=O)(=O)c1ccccc1)CCc1ccccc1
K [1]: 342 ×10³ /M/min
Ki (Procathepsin L [2]): 0.61 nM
Kinact (Procathepsin L [3]): 0.0009 min⁻¹
EC50 [4]: 2500 nM
Kinact [5]: 0.0028 min⁻¹
EC50 [6]: 2620 nM
selectivity ratio at 48 h [8]: 4.6
EC50 (Plasmodium falciparum): 1530 nM
Ki (Rhodesain): 9.1 nM
CC50 at 48 h [9]: 12200 nM
IC50 (Falcipain 2): 780 nM
K (Procathepsin L [7]): 1570 ×10³ /M/min

EC50 [4]: 670 nM
EC50 [6]: 530 nM
Structure (SMILES): N=C(NCCCCCCNC(=N)NC(=N)Nc1ccc(Cl)cc1)NC(=N)Nc1ccc(Cl)cc1 [CHLORHEXIDINE]

Structure (SMILES): COC(=O)/C=C/[C@H](CCc1ccccc1)NC(=O)[C@H](CC(C)C)NC(=O)OCc1ccc([N+](=O)[O-])cc1
K [1]: 152 ×10³ /M/min
Ki (Procathepsin L [2]): 41 nM
Kinact (Procathepsin L [3]): 0.0014 min⁻¹
Kinact [5]: 0.0023 min⁻¹
EC50 (Plasmodium falciparum): 3970 nM
Ki (Rhodesain): 17 nM
IC50 (Falcipain 2): 9630 nM
K (Procathepsin L [7]): 35 ×10³ /M/min

Structure (SMILES): O=C(N[C@@H](Cc1ccccc1)C(=O)N[C@H](/C=C/S(=O)(=O)c1ccccc1)CCc1ccccc1)OCc1ccc([N+](=O)[O-])cc1
K [1]: 334 ×10³ /M/min
Ki (Procathepsin L [2]): 45 nM
Kinact (Procathepsin L [3]): 0.003 min⁻¹
EC50 [4]: 5480 nM
Kinact [5]: 0.0024 min⁻¹
EC50 [6]: 4070 nM
EC50 (Plasmodium falciparum): > 10000 nM
Ki (Rhodesain): 7.2 nM
IC50 (Falcipain 2): > 50000 nM
K (Procathepsin L [7]): 65 ×10³ /M/min

Structure (SMILES): N#C/C=C/[C@H](CCc1ccccc1)NC(=O)[C@H](Cc1ccccc1)NC(=O)OCc1ccc([N+](=O)[O-])cc1
K [1]: 0.26 ×10³ /M/min
Kinact [5]: 0.0004 min⁻¹
EC50 (Plasmodium falciparum): > 10000 nM
Ki (Rhodesain): 1740 nM
IC50 (Falcipain 2): > 50000 nM

EC50 (Plasmodium falciparum): > 10000 nM
inhibition [10]: inactive
IC50 (Falcipain 2): > 50000 nM
Structure (SMILES): CC(C)C[C@H](NC(=O)OCc1ccc([N+](=O)[O-])cc1)C(=O)N[C@H](/C=C/C#N)CCc1ccccc1

Structure (SMILES): CC(C)C[C@H](NC(=O)OCc1ccccc1)C(=O)N[C@H](/C=C/C#N)CCc1ccccc1
K [1]: 19 ×10³ /M/min
Ki (Procathepsin L [2]): 330 nM
Kinact (Procathepsin L [3]): 0.0012 min⁻¹
Kinact [5]: 0.001 min⁻¹
EC50 (Plasmodium falciparum): > 10000 nM
Ki (Rhodesain): 53 nM
IC50 (Falcipain 2): > 50000 nM
K (Procathepsin L [7]): 3.8 ×10³ /M/min

Structure (SMILES): CC(=O)/C=C/[C@H](CCc1ccccc1)NC(=O)[C@H](CC(C)C)NC(=O)OCc1ccccc1
K [1]: 3800 ×10³ /M/min
Ki (Procathepsin L [2]): 110 nM
Kinact (Procathepsin L [3]): 0.0013 min⁻¹
EC50 [4]: 3850 nM
Kinact [5]: 0.0016 min⁻¹
EC50 [6]: 3200 nM
selectivity ratio at 48 h [8]: 3
EC50 (Plasmodium falciparum): 3160 nM
Ki (Rhodesain): 0.5 nM
CC50 at 48 h [9]: 9580 nM
IC50 (Falcipain 2): 250 nM
K (Procathepsin L [7]): 13 ×10³ /M/min

Structure (SMILES): COC(=O)/C=C/[C@H](CCc1ccccc1)NC(=O)[C@H](Cc1ccccc1)NC(=O)OCc1ccccc1
K [1]: 919 ×10³ /M/min
Ki (Procathepsin L [2]): 27 nM
Kinact (Procathepsin L [3]): 0.004 min⁻¹
EC50 [4]: 12900 nM
Kinact [5]: 0.0018 min⁻¹
EC50 [6]: 8280 nM
EC50 (Plasmodium falciparum): > 10000 nM
Ki (Rhodesain): 2 nM
IC50 (Falcipain 2): > 50000 nM
K (Procathepsin L [7]): 153 ×10³ /M/min
